Source: PubChem BioAssay (several laboratories)
In the library only some 4.6% were active in any assay of this set; here they are far more common.
APP 5'UTR act – APP 5'UTR luciferase reporter activation | SH-SY5Y APP 5'UTR luciferase reporter, luminescence; zero percent = DMSO vehicle wells | activation, % at 2 µM | actives 1% (n = 190,000) | AID 1276;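 active = activation above a set limit, based on mean plus 3 SD of controls, cut at about 140% in these data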
NF-kB neuron act – NF-kB expression increase, human neuronal cells; fold change at 12.5 µM; AID 1239; actives 1.6% (n = 190,000); NF-kB reporter expression; active compounds read high; in the data active = fold change above about 3.3
Wee1 stabilizer – blocks degradation of human Wee1 kinase; actives 1.2% (n = 220,000); reporter increase, % at 5 µM; HeLa Luc-Wee1K328M stability, luciferase luminescence; 100% = proteasome inhibitor MG132 effect; AID 1321; P30291;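 active = activation above the mean of all tested compounds plus 3 SD, set per screening run, cut at about 8.8% in these data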;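 note: cells exposed to compound for 20 h before luminescence read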
MDM2 E3 inh – blocks human Mdm2 ubiquitin ligase activity | cell-based MDM2 ubiquitination luciferase reporter, 2 h; 0 = plate control, 100 = twice control, blank-subtracted | signal enhancement, % at 5 µM | actives 0.11% (n = 210,000);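 active = signal enhancement of 30% or more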;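 note: luminescence tracks abundance of the self-degrading MDM2-luciferase fusion protein; higher signal means inhibition of MDM2 E3 ligase activity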
Target sequence (Q00987 whole entry, looked up, the tested form may be a part): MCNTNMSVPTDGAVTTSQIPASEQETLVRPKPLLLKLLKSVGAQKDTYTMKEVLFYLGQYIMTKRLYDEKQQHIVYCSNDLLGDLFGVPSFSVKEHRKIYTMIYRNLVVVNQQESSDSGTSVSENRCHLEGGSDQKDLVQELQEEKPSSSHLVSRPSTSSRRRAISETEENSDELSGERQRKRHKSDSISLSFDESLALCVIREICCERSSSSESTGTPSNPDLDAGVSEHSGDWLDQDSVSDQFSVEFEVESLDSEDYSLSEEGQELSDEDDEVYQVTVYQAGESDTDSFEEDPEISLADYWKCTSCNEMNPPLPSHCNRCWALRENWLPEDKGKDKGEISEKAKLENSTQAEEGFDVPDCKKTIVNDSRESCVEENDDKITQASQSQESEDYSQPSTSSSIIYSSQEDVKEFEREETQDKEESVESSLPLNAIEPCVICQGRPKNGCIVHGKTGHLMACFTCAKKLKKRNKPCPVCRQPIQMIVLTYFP
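Timing – 2 h compound exposure at 37 °C · Assay system – mammalian cells stably expressing self-ubiquitinating, self-degrading MDM2 E3–luciferase fusion · Amount – 2000 cells seeded into each well · Measure – % luminescence enhancement versus blank-corrected plate control mean · Measured by – SteadyLite luminescence, 15 min reagent step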
STAT1 act – activators of IFN-gamma induced STAT1 signaling. NIH 3T3 STAT1-luciferase reporter, luminescence; 100% = IFN-gamma alone, no compound. actives 2.6% (n = 200,000). activation (% of control), % at 5.5 µM. AID 932;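 active = activation above the screen-wide mean activation plus 3 SD, cut at about 130% in these data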
p97 inhibitor – inhibitors of human p97 ATPase | inhibition, % at 8 µM | AID 1481 | actives 0.42% (n = 220,000) | P55072 | recombinant p97 ATPase, Kinase-Glo ATP luminescence, 3 h; in the data active = inhibition above about 15%
STAT1 activ conf – confirmation of STAT1 signaling activators; shares compounds with STAT1 act; NIH 3T3 STAT1-luciferase reporter, IFN-gamma potentiation, luminescence; 100% = IFN-gamma EC80 alone, no compound; activation (% of control), % at 5.7 µM; actives 97% (n = 1,200); AID 1262;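 active = activation above a set limit carried over from the earlier primary STAT1 screen, cut at about 140% in these data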
NFkB act STAT1ct – counter-screen for STAT1 activators: NF-kappaB activation; activation (% of control), % at 5.7 µM; AID 1306; HEK293T NF-kB luciferase reporter, TNF-alpha stimulated, luminescence; 100% = TNF-alpha with vehicle only; actives 43% (n = 1,200); shares compounds with STAT1 act;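 active = activation above the mean of solvent-only control wells plus 3 SD, set per campaign, cut at about 130% in these data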;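 note: TNF-alpha given at a submaximal dose yielding about 80% of full reporter signal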
STAT3 act 2 – human STAT3 activation in STAT1 activator counter-screen; AID 1316; actives 46% (n = 1,200); activation (% of control), % at 5.7 µM; shares compounds with STAT1 act; U3A cells STAT3-luciferase reporter, IL-6, luminescence; cells lack STAT1; 100 = IL-6 alone, no compound effect;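 active = activation above the solvent-only control well mean plus 3 SD, set per plate batch, cut at about 110% in these data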;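 note: higher means more STAT3 reporter activation so hits are non-selective activators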
Wee1 stab conf – human Wee1 degradation inhibition, confirmation | shares compounds with Wee1 stabilizer | activation, % at 5 µM | actives 4% (n = 1,100) | HeLa Luc-Wee1K328M degradation, luminescence; vehicle 0%, proteasome-blocked wells 100%; in the data active = activation above about 8.9%
Hits are given with their value; – = inactive; · = no result given.

SMILES | APP 5'UTR act | NF-kB neuron act | Wee1 stabilizer | MDM2 E3 inh | STAT1 act | p97 inhibitor | STAT1 activ conf | NFkB act STAT1ct | STAT3 act 2 | others
O=C(Nc1cccc(Cl)c1)NC1CC2CCC(C1)N2Cc1cccs1 (centres undefined) | – | – | – | – | – | – | · | · | ·
CC(C)CC(=O)Nc1ccc2c(c1)oc1ccccc12 | 173 | 6.1 | – | – | 152 | – | 190 | 134 | –
O=C(c1ccc(F)cc1)c1cc2ccccc2o1 | – | 3.6 | – | – | 157 | – | 174 | – | –
COc1ccc2cc(C(N)=O)c(=Nc3ccccc3)oc2c1 | 137 | – | 11 | – | 152 | – | 142 | – | – | Wee1 stab conf=–
CN(C)c1ccc(/C=C/c2nnnn2-c2ccccc2)cc1 | – | 3.9 | 12 | – | 172 | – | 187 | 134 | 118 | Wee1 stab conf=–
Cc1oc(-c2ccccc2)cc1C(=O)Nc1ccc2ccccc2c1 | – | – | – | · | – | – | · | · | ·
COc1ccccc1OCCCOc1ccc(C)cc1Br | – | – | – | – | – | – | · | · | ·
CC(=O)C1=C(C)NC(=S)NC1c1cc([N+](=O)[O-])ccc1O (centres undefined) | · | · | – | – | · | – | · | · | ·
COc1ccccc1Nc1ccncc1[N+](=O)[O-] | – | – | – | – | – | – | · | · | ·
CC(C)N(C(=O)CS(=O)(=O)c1ccc(Cl)c(Cl)c1)C(C)C | – | – | – | – | – | – | · | · | ·
CC(=O)OCc1c(C)cc(C)c(/C=C(/C#N)C(N)=O)c1C | – | – | – | – | – | – | · | · | ·
CC(C)C(=O)OCC(=O)Nc1ccc(N=Nc2ccccc2)cc1 | 170 | 5.1 | – | – | 151 | – | 184 | 140 | 117
Cc1cccn2c1nc(=S)n2C(=O)c1ccco1 | 147 | – | 12 | – | 208 | – | 256 | 176 | 135 | Wee1 stab conf=10
Cc1cccc2cc3c(N)c(C(=O)N4CCOCC4)sc3nc12 | – | – | 14 | – | 157 | – | 160 | – | 124 | Wee1 stab conf=–
O=C(c1ccco1)N1CCCN(Cc2nc(Cc3ccccc3)no2)CC1 | – | – | – | – | – | – | · | · | ·
C=CS(=O)(=O)c1ccc(Oc2ccc(S(=O)(=O)C=C)cc2)cc1 | – | – | 15 | 64 | 323 | – | 189 | – | 114 | Wee1 stab conf=14
Cc1occc1C(=O)Nc1ccc2ccccc2c1 | 164.2 | 9.31 | – | – | 156.4 | – | 207.2 | – | 151.7
CCCCC(=O)Nc1ccc2c(c1)oc1ccccc12 | – | – | – | – | – | – | · | · | ·
COc1ccc(OC)c(-n2c(SCC(=O)Nc3cccc(S(N)(=O)=O)c3)nc3ccccc3c2=O)c1 | · | · | – | – | · | – | · | · | ·
Cc1nn(C)c(C)c1/C=N/NC(=O)CCn1nc(C)c([N+](=O)[O-])c1C | – | – | – | – | – | – | · | · | ·
Cn1c(=O)c2c(-c3ccccc3)n(Cc3cccnc3)cc2n(C)c1=O | – | – | – | – | – | – | · | · | ·
CN1CCN(c2nc(-c3ccccc3)ncc2S(=O)(=O)c2ccccc2)CC1 | – | – | – | – | – | – | · | · | ·
NNC(=O)c1ccc2nc(-c3ccc(Br)cc3)cn2c1 | – | – | – | – | 162 | – | 208 | – | 115
Nc1c(C(=O)C2CC2)sc2nc3c(cc12)CCC3 | – | 5.4 | – | – | 162 | – | 189 | 135 | –
CCOc1ccc2nc(NC(=S)N(C)C)sc2c1 | 167.1 | 12.3 | – | – | 182.9 | – | 293.2 | 134.1 | –
